Our source for the cytotoxicity values is ChEMBL document CHEMBL4513216, “Probing the Open Global Health Chemical Diversity Library for Multistage-Active Starting Points for Next-Generation Antimalarials” (ACS Infect Dis, 2020).

Each structure is given as a SMILES string.

The data set in a line: Toxicity liver stage against HepG2, at 10uM. It is filed as cell-based. Also on record: test concentration 10 uM, cell line HepG2-A16-CD81EGFP. As to conditions: human, HepG2-A16-CD81EGFP cells; read-out: INHIBITION
The method in brief:
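Uninfected HepG2-A16-CD81EGFP cells, 3 × 10^3 per well, 1536-well, plated on prespotted compound at 10 μM final, parasite-free screening media added to match infected plates; puromycin 10 μM positive, DMSO 0.5% negative; run in parallel with 48 h PbLuc assay at 37 °C, 5% CO2; viability by CellTiter-Glo luminescence, normalized to controls.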
Regarding `CN(C)C(=O)c1ccccc1NC(=O)N(C)Cc1ccccc1O`, the cytotoxicity at 10 µM was -1.03%.
Next, `c1cc(N2CCSCC2)ccc1CNc1cncc2nnnn12`: 5.51%.
Next, `CCS(=O)(=O)CCN1CCN(C2CCC(C(C)C)CC2)CC1` (stereo not given): 7.76%; `COCCN1CC[C@]2(CN(C(=O)c3ccc[nH]3)C[C@H]2C)C1=O`: 2.53%.
On to `COCCN1CCCC2(CCN(c3cc(C)c(C#N)c(C)n3)C2)C1=O` (stereo not given), for which the cytotoxicity at 10 µM amounted to 2.7%.
Take `O=C(CNc1cc(-n2cnnn2)ccc1F)Nc1ccccc1Cl`: the cytotoxicity at 10 µM is 11.7%.
As for `Cc1cnc(CN2CCN(C(C)c3nc(C4CC4)no3)CC2)cn1` (stereo not given), the cytotoxicity at 10 µM turned out to be 1.32%.
As to `CN1C[C@H](c2ccccc2)[C@H]2CN(C(=O)Cc3ccc(O)cc3)CC[C@H]21`, the cytotoxicity at 10 µM is 8.14%.
In the case of `COc1ccccc1C(=O)N(C)Cc1ncc(C)c(OC)c1C` it was 5.37%; in that of `Cn1cc(-c2nc3c(cc2C(=O)O)CCN(C(=O)C2CC2)CC3)cn1`, 17.9%.
For `CCC1c2ccsc2CCN1C(=O)NCc1ccnc(N(C)C)c1` (stereo not given), the cytotoxicity at 10 µM is -11.9%.
`O=C(c1cnn2c1OCCC2)N1CCN(C/C=C/c2ccccc2)CC1`: the cytotoxicity at 10 µM worked out at 9.28%.
With `O=C(c1ccc(F)cc1F)N(CC(F)(F)F)C1CCOCC1`, the cytotoxicity at 10 µM came to 1.24%.
Regarding `CSCC(CCO)NC(=O)c1cccc(C)c1Cl` (stereo not given), the cytotoxicity at 10 µM came out at 16.8%.
In the case of `O=C1CCC2(CCCN(C(=O)C3CCCC3)C2)CN1CCc1c[nH]cn1` (stereo not given) it was -0.699%; in that of `CCc1ccc(C(=O)N(CC(F)(F)F)C2CCCOC2)o1` (stereo not given), -7.59%.
In the case of `Cc1cnc(N2CC[C@H]3[C@@H]2CCC(=O)N3c2ccccc2)nc1`, the cytotoxicity at 10 µM is 4.15%.
In the case of `CCNc1cc2c(nn1)CCN(C(=O)Cc1ccc(C)nc1)C2` it was -3.63%; in that of `CN1CC(=O)N(c2cccc(F)c2)CC12CCN(Cc1cnn(C)c1)C2` (stereo not given), -5.87%; in that of `O=S(=O)(NCCn1ccc(-c2cccs2)n1)C1CC1`, -0.297%.
Next, `CCOC(C)c1nc(COc2nc(C)no2)cs1` (stereo not given): -1.64%.
In the case of `Cc1cc(-c2cnc(NCc3ccncc3)nc2C(C)C)on1` it was 59.7%; in that of `CC[C@@H](CO)Nc1nccc(-c2cnc3sc(C)cn3c2=O)n1`, -14%; in that of `Cc1nnc2n1CCN(CCS(=O)(=O)c1ccccc1)C2`, -9.7%.
On to `CC(Cn1ccnc1)NS(=O)(=O)Cc1ccc(F)cc1` (stereo not given), for which the cytotoxicity at 10 µM was determined as 5.36%.
In the case of `COc1ccc(C)cc1NC(=O)Cn1nc(C)c(C#N)c1N` it was -22.9%.
For `O=C(NC[C@H]1OC[C@@H](NCc2ccccc2F)[C@@H]1O)Nc1ccccc1`, the cytotoxicity at 10 µM is -7.3%.
In the case of `Cc1ccc(C2COCCN2C(=O)c2ccc(C)s2)o1` (stereo not given), the cytotoxicity at 10 µM is -3.9%.
Turning to `Cc1cc2nccc(C3CCCN(C(=O)c4ccccc4F)C3)n2n1` (stereo not given), the cytotoxicity at 10 µM worked out at 13.6%.
With `O=C1COC2(CCN(Cc3ccoc3)CC2)CN1c1ccccc1`, the cytotoxicity at 10 µM is -122%.
As for `CCOCC1COCCC12CCN(C(=O)CS(C)(=O)=O)CC2` (stereo not given), the cytotoxicity at 10 µM is -1.99%.
In the case of `O=C(Cn1cc(I)cn1)N1CCc2ccccc2C1` it was 11.2%; in that of `COc1ccccc1C(O)CNC(=O)Nc1cccnc1OC` (stereo not given), -14.7%.
For the molecule `Cc1cc(CN2C[C@@H]3COC[C@H](C(=O)N4CCCCO4)[C@@H]3C2)no1`, the cytotoxicity at 10 µM is -77.9%.
In the case of `CC(C)c1nnc2n1CCN(C(=O)c1cc(Cl)c[nH]1)C2` it was -11.4%.
As for `CC(C)(C)C(=O)NCCC(=O)NS(=O)(=O)c1ccc2c(c1)OCCO2`, the cytotoxicity at 10 µM was -3.81%.
For `Cc1ncsc1CN1C[C@@H](OCc2ccncc2)[C@H]2OCCC[C@H]21`, the cytotoxicity at 10 µM was -148%.
Turning to `Cn1ccnc1CN1CCC(Cn2cc(-c3ccccc3)nn2)CC1`, the cytotoxicity at 10 µM amounted to 0.959%.
Next, `CC(C)CS(=O)(=O)N1C[C@@H]2C[C@H](C(=O)Nc3cccnc3)[C@H](C1)O2`: -1.55%; `O=C(c1ccc(S(=O)(=O)NCc2ccon2)cc1)N1CCNCC1`: 2.59%; `CSCc1noc(C2CCC(=O)N(CCCN3CCCC3=O)C2)n1` (stereo not given): 3.59%.
In the case of `CN(C)C(=O)CN1CCCCC1c1nc(N)ncc1-c1ccc(Cl)cc1` (stereo not given) it was -14.9%.
As to `Cc1nc2cc(C(=O)N(CCC#N)CCC#N)ccc2n1C`, the cytotoxicity at 10 µM was -3.91%.
Next, `Cc1cc(C2CCCN2C(=O)c2cc3c(s2)CCC3)no1` (stereo not given): -11%; `CCN(C)c1ncnc2c1CCN(Cc1ccoc1)CC2`: -0.439%.
With `Cc1cc(-c2nn(C)c(Cl)c2CN2CCOCC2CC(N)=O)no1` (stereo not given), the cytotoxicity at 10 µM is 3.3%.
In the case of `O=S(=O)(NCc1cccnc1OC1CCCC1)N1CCOCC1` it was 1.46%; in that of `COc1ccc(CN2C[C@@H](OCc3csc(C)n3)[C@H]3COC[C@H]32)cc1`, -17.3%; in that of `CC(Cn1cncc1-c1cnn(Cc2ccccc2)c1)N1CCCCC1` (stereo not given), 6.58%.
In the case of `CCCNC(=O)CN1CCC(C(=O)Nc2cnn(CC)c2)CC1` it was -2.04%; in that of `CC(C)CN(Cc1ccc(O)c(C(=O)O)c1)Cc1ccccn1`, 8.5%; in that of `CCSCc1ccc(C(=O)N2CCCN(CC(N)=O)CC2)cc1`, 10.5%.
In the case of `CC(=O)N[C@@H]1CN(C(=O)c2cccc(C(F)(F)F)c2)C[C@H]1O` it was 1.9%; in that of `CCOc1cc(C(=O)N2CCCC(c3noc(C(C)C)n3)C2)ccn1` (stereo not given), -6.73%; in that of `Clc1ccc2[nH]c3c(c2c1)CCCC3c1nn[nH]n1` (stereo not given), -4.13%.
On to `Cc1ccc(N(C)[C@@H]2CC[C@@H]3CN(C(=O)Cc4cccs4)C[C@@H]32)nn1`, for which the cytotoxicity at 10 µM is -13.5%.
Regarding `COC(C)C(=O)NS(=O)(=O)c1cccc2cc(C)cnc12` (stereo not given), the cytotoxicity at 10 µM was -6.55%.
Regarding `COc1ccc(NC(=O)C2CCCO2)cc1OCc1cccnc1` (stereo not given), the cytotoxicity at 10 µM was -23.6%.
Next, `Cc1cnn(CC2CN(CCc3ccccn3)CCO2)c1` (stereo not given): -4.98%; `COC(=O)[C@H]1C[C@@H](O)CCN1S(=O)(=O)c1cc(C)c(Cl)cc1C`: -0.566%; `Cc1[nH]ncc1C(=O)N1CCN(CC(O)C(C)(C)C)CC1` (stereo not given): -0.00964%.
Consider `Cc1cc(N(C)Cc2snnc2C)nc(-c2cccnc2)n1`, for which the cytotoxicity at 10 µM came to 2.43%.
In the case of `O=C(CC1CC1)N1CCc2ncc(CN3CCOCC3)n2CC1` it was -80.6%; in that of `CC(C)(C)c1ccc(OCC(=O)O)c(CN2C[C@H]3CC(O)C[C@H]3C2)c1` (stereo not given in full), 3.46%; in that of `Cc1c(NC(=O)NC2CCCC2)cccc1C(=O)N1CCSCC1`, 11.8%.
Take `COCCCNC(=O)Nc1ccc(F)c(C(N)=O)c1`: the cytotoxicity at 10 µM was -12.9%.
Next, `CC(C)C[C@H](NC(=O)NC1CCS(=O)(=O)C1)C(=O)NCc1cccnc1` (stereo not given in full): 0.948%; `CNC(=O)C1(C)CN(S(=O)(=O)c2cccc(OC)c2)CCO1` (stereo not given): -1.43%; `CC(=Cc1ccccc1)CNCc1cccc(C(N)=O)c1`: 6.03%.
In the case of `CNCC1CCC(c2cc(CN(C)S(=O)(=O)N(C)C)n(C)n2)CC1` (stereo not given) it was -1.33%; in that of `CN1CCCC(Cc2ccnc3ccncc23)CC1` (stereo not given), -0.336%.
With `O=C(NCCc1ccncc1)c1cccc(S(=O)(=O)N[C@@H]2CCNC2)c1`, the cytotoxicity at 10 µM worked out at 4.93%.
On to `CCc1nnc(CN(C)C2CCCN(Cc3noc(C4CC4)n3)C2)o1` (stereo not given), for which the cytotoxicity at 10 µM was 2.27%.
In the case of `CC1c2ncc(COc3cccnc3)n2CCN1Cc1cnn(C)c1` (stereo not given) it was -112%; in that of `O=S(=O)(Cc1ccc(F)cc1)NCCc1nnc2n1CCC2`, 17.2%; in that of `COc1ccc(C2CNCCN2C(=O)c2cccc3cccnc23)cc1` (stereo not given), -4.48%.
Take `CO[C@@H]1CCN(S(=O)(=O)c2cccs2)[C@H]1Cc1cccnc1`: the cytotoxicity at 10 µM is -80.3%.
`CC(C)c1nsc(NC2CCOC3(CCCC3)C2)n1` (stereo not given): the cytotoxicity at 10 µM turned out to be 8.83%.
Next, `CSCC(=O)N1CCOC(c2nc(C(C)C)n[nH]2)C1` (stereo not given): -4.99%; `CCNC(=O)N1CCC(c2ccccc2)C1` (stereo not given): -3.57%; `Cc1ccc(C)c2c(O)cc(CN3CCNC(=O)C3C)nc12` (stereo not given): -1.66%.
In the case of `c1cncc(CN2CCC3(COCCN(C4CCOCC4)C3)C2)c1` (stereo not given) it was 1.46%; in that of `CN1CCC(c2cccc(NCc3nccn3C)n2)CC1`, 8.28%; in that of `O=C(NCC1CC1)C1CN(C(=O)c2cccs2)CC12CCOCC2` (stereo not given), -14%.
With `Cc1occc1C(=O)N1CC[C@@H](N2CCOCC2)[C@@H]1Cc1ccccc1`, the cytotoxicity at 10 µM is -4.09%.
On to `O=C(c1cccc2c1OCCO2)N1CCCC1Cn1cccn1` (stereo not given), for which the cytotoxicity at 10 µM was -10.7%.
In the case of `CCN(CC1CCCO1)C(=O)CSCC(=O)Nc1ccc(C)cc1` (stereo not given) it was -1.69%; in that of `Cc1nc(C)c(Cc2nc(C3CC3)n[nH]2)c(=O)[nH]1`, 2.39%; in that of `C[C@H](NS(C)(=O)=O)C(=O)NCc1cc(-c2ccco2)n[nH]1`, -8.27%.
As for `CCC(=O)N1CCc2onc(CNS(C)(=O)=O)c2C1`, the cytotoxicity at 10 µM was -96.5%.
In the case of `CN1CCC(N2CCOC[C@H]2c2nc(-c3ccncc3)c[nH]2)CC1` it was -5.15%; in that of `O=C(Nc1ccccc1)C1=NOC2(CCCNC2)C1` (stereo not given), 1.02%.
In the case of `CCN1CCOCC12CCN(c1ccc(C#N)cc1)CC2`, the cytotoxicity at 10 µM was -6.93%.
In the case of `CCn1cc(CN2CCCC(c3[nH]ncc3-c3ccc(C)cc3)C2)cn1` (stereo not given) it was -1.67%; in that of `O=C(CS(=O)(=O)Cc1ccc(F)cc1)NCc1ccccc1F`, 5.96%.
